Assay results taken from ChEMBL document CHEMBL1133562, “Pyrazole ligands: structure-affinity/activity relationships and estrogen receptor-alpha-selective agonists” (J Med Chem, 2000).

Columns and labels:
[1] = biological target: Estrogen receptor (Homo sapiens) (UniProt Q92731+P03372); assay: RBA ratio between ERalpha and ERbeta; assay type: protein assay
[2] = biological target: Estrogen receptor beta (Homo sapiens) (UniProt Q92731); assay: Relative binding affinity was determined for Estrogen receptor 2 using 10 nM [3H]E2 as tracer (estradiol 100%)
Summary of the method: (§1)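 Competitive radiometric binding with purified full-length human ERα or ERβ, 10 nM [3H]estradiol tracer. Receptor–tracer complex adsorbed on hydroxylapatite. Incubation at 0 °C for 18-24 h. RBA expressed relative to estradiol = 100%. Mean of at least 2, typically 3 or more, independent determinations (±SD); coefficient of variation 0.3.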

[3] = biological target: T1, Estrogen receptor (Homo sapiens) (UniProt P03372); assay: Relative binding affinity was determined for Estrogen receptor 1 using 10 nM [3H]-E2 as tracer (estradiol 100%); summary of the method: as §1
T1 sequence (whole entry): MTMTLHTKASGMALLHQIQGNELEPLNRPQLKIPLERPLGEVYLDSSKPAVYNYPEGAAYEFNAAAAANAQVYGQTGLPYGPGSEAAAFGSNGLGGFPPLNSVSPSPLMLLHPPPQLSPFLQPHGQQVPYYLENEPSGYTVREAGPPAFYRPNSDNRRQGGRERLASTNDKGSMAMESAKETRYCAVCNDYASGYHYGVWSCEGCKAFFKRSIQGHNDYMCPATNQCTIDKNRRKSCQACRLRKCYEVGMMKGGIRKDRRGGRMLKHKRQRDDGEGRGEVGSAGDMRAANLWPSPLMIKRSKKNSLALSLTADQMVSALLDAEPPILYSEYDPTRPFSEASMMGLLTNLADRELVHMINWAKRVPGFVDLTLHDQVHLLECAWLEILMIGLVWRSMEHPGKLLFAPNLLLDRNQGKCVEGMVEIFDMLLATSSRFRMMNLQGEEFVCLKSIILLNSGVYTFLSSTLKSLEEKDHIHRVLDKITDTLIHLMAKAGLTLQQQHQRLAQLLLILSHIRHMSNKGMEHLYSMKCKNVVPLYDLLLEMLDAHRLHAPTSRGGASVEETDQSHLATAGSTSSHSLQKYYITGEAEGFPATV

Chain of Estrogen receptor beta (Homo sapiens) (Q92731 whole entry): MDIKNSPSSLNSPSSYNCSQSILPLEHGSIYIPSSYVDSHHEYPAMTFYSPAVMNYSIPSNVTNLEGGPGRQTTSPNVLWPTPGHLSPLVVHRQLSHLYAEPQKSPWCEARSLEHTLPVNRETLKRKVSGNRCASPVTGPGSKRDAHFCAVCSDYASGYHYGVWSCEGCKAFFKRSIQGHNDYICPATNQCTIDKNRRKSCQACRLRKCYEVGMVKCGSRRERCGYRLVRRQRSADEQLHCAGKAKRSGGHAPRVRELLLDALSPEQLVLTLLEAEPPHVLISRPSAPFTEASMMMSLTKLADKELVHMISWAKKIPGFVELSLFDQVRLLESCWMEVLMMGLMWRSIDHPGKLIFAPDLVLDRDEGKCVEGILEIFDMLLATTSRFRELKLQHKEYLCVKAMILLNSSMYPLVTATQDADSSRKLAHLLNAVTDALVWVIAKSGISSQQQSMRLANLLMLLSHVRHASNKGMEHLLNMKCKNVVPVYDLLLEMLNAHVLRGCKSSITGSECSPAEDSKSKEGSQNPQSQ
Chain of Estrogen receptor (Homo sapiens) (UniProt Q92731+P03372) (Q92731 whole entry, looked up, one chain of several): as the sequence (Q92731 whole entry) above

Ratio [1]	RBA [2]	RBA [3]	SMILES
32	0.52	16.8	CCCc1c(-c2ccc(O)cc2)nn(-c2ccccc2)c1-c1ccc(O)cc1
2.7	0.28	0.76	Cc1c(-c2ccc(O)cc2)nn(-c2ccccc2)c1-c1ccc(O)cc1
28	1.1	31	CCc1c(-c2ccc(O)cc2)nn(-c2ccccc2)c1-c1ccc(O)cc1
4.3	0.61	2.6	CCc1c(-c2ccc(O)cc2)nn(-c2ccccc2)c1-c1ccccc1
77	0.18	14	CCCCc1c(-c2ccc(O)cc2)nn(-c2ccc(O)cc2)c1-c1ccc(O)cc1
0.67	0.06	0.04	CCc1c(-c2ccccc2)nn(-c2ccccc2)c1-c1ccc(O)cc1
19	0.47	8.7	CCCCc1c(-c2ccc(O)cc2)nn(-c2ccccc2)c1-c1ccc(O)cc1
2.1	1.5	3.1	CCc1c(-c2ccccc2)nn(-c2ccc(O)cc2)c1-c1ccccc1
240	0.15	36	CCc1c(-c2ccc(O)cc2)nn(-c2ccc(O)cc2)c1-c1ccc(O)cc1
		49	CCCc1c(-c2ccc(O)cc2)nn(-c2ccc(O)cc2)c1-c1ccc(O)cc1
84	0.89	75	CC(C)Cc1c(-c2ccc(O)cc2)nn(-c2ccc(O)cc2)c1-c1ccc(O)cc1
9	0.8	7	CCc1c(-c2ccccc2)nn(-c2ccc(O)cc2)c1-c1ccc(O)cc1
40	1.4	56	CC(C)Cc1c(-c2ccc(O)cc2)nn(-c2ccccc2)c1-c1ccc(O)cc1
28	0.32	8.9	CCc1c(-c2ccc(O)cc2)nn(-c2ccc(O)cc2)c1-c1ccccc1
6.5	0.86	5.6	CC(C)c1c(-c2ccc(O)cc2)nn(-c2ccccc2)c1-c1ccc(O)cc1
